Experimental data reported in publication PMC6130785 (ACS Omega, 2018).

Columns and labels:
[1] = target: T1, PIKFYVE (Homo sapiens, UniProt Q9Y2I7); assay: PIKFYVE inhibition assay; format: biochemical
[2] = target: T1, PIKFYVE; assay: Lipid kinase competition assay; format: binding; details: Table 2 / Figure 3 compound series, standard dose-response curve
Method in brief: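 Competition binding: biotinylated kinase-specific control ligand on streptavidin magnetic beads formed affinity resin. DNA-tagged PIKFYVE, liganded beads and test compound were combined. Bound kinase was eluted and quantified by qPCR of its DNA tag. Kinase amount was plotted against test compound concentration, and Kd was fitted to a standard dose–response curve using the Hill equation.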

T1 sequence (Q9Y2I7 whole entry): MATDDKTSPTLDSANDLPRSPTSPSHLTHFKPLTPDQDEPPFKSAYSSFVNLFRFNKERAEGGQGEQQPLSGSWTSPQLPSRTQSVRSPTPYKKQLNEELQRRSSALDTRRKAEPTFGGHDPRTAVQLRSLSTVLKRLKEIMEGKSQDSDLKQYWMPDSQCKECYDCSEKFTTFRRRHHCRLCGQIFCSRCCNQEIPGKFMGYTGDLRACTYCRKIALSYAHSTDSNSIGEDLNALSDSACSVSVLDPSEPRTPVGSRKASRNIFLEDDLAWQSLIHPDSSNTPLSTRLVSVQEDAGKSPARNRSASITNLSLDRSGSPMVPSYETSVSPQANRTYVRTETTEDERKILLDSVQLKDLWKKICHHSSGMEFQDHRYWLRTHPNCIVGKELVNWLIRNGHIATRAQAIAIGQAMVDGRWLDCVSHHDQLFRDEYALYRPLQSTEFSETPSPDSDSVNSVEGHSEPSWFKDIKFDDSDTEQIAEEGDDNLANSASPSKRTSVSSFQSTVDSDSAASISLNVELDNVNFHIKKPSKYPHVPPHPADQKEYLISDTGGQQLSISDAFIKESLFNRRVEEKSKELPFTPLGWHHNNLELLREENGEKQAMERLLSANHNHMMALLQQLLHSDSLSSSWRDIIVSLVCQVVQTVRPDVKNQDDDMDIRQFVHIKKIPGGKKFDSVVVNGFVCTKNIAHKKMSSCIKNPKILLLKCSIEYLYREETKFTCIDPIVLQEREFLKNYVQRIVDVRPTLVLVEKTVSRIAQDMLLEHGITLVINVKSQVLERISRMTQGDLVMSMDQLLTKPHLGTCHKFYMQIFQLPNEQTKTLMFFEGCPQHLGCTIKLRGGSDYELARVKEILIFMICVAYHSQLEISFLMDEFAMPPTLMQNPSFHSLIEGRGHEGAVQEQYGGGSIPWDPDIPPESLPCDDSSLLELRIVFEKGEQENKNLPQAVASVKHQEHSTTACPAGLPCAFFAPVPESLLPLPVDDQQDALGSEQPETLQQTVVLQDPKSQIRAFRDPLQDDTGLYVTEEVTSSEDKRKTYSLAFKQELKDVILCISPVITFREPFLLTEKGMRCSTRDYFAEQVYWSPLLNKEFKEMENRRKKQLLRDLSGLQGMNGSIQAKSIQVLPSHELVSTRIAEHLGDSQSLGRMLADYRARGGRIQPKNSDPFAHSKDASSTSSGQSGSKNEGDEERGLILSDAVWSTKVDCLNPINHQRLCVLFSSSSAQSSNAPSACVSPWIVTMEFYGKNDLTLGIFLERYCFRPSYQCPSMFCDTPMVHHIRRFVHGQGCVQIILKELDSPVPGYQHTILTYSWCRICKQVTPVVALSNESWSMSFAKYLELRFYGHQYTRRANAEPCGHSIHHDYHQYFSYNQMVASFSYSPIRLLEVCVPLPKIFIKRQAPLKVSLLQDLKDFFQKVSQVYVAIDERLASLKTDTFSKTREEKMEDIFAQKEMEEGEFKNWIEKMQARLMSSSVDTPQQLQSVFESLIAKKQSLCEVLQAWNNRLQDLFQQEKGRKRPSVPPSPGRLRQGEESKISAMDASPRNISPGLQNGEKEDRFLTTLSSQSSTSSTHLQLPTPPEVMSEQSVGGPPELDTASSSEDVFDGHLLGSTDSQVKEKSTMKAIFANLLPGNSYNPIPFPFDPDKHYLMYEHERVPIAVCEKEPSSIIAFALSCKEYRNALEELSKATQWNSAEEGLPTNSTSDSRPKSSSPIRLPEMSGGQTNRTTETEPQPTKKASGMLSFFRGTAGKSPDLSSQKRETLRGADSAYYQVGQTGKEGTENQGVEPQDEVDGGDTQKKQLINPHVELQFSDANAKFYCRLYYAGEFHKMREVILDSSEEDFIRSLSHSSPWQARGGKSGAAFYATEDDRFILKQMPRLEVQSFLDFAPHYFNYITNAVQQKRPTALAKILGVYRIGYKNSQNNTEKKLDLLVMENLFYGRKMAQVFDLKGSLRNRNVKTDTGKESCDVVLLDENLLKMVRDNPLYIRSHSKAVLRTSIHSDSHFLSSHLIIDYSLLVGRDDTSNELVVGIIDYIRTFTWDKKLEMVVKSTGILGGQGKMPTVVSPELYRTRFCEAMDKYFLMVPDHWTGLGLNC

In the case of CCOC(=O)c1[nH]c2ccc(OC)cc2c1/C=C/C(=O)c1ccncc1 [2l, (E)-Ethyl 5-Methoxy-3-(3-oxo-3-(pyridin-4-yl)prop-1-en-1-yl)-[1H]-indole-2-carboxylate], the IC50 [1] is reported as 446 nM and the Kd [2] is reported as > 500 nM.
